Experimental data from article PMC4242102 (Investigational new drugs, 2013).

Experiments:
HUVEC = assay: Cytotoxicity assay; assay type: cell-based; conditions: Homo sapiens, 72 h, read-out: IC50 on cell viability
How it was run: (§1)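 Cells grown in 0.2% gelatin-coated flasks in RPMI 1640 with 20% human serum, 2 mM glutamine, penicillin/streptomycin. Seeded at 3,000 cells/well and allowed to adhere ≥3 h (37 °C, 5% CO2), then exposed to a range of test compound concentrations for 72 h. Viability measured by CCK-8 or MTT, relative to vehicle-only cultures. Triplicate wells, ≥3 independent experiments. Apparent IC50 (concentration giving 50% viability) taken from mean dose-response curves.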

[1] = system: A549 lung carcinoma cells; assay: Cytotoxicity assay; assay type: cell-based; conditions: Homo sapiens, A549, 72 h, read-out: IC50 on cell viability
How it was run: (§2)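 Cells maintained on uncoated flasks in RPMI 1640 with 10% FBS and 1% penicillin/streptomycin; mycoplasma-checked. Seeded at 3,000 cells/well, allowed ≥3 h adherence (37 °C, 5% CO2), then treated 72 h with graded test compound concentrations. CCK-8 or MTT colorimetric viability, expressed against vehicle-treated cultures. Triplicate wells, at least three independent runs. Apparent IC50 (concentration giving 50% viability) read from mean dose-response curves.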

FSAII fibrosarcoma cells = assay: Cytotoxicity assay; assay type: cell-based, murine; conditions: Mus musculus, 72 h, read-out: IC50 on cell viability
How it was run: as §2

B16F10 melanoma cells = assay: Cytotoxicity assay; assay type: cell-based, murine; conditions: Mus musculus, B16-F10, 72 h, read-out: IC50 on cell viability
How it was run: as §2

[2] = system: MA148 ovarian carcinoma cells; assay: Cytotoxicity assay; assay type: cell-based; conditions: Homo sapiens, Ovarian carcinoma cell, 72 h, read-out: IC50 on cell viability
How it was run: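 3,000 cells/well, left to adhere at least 3 h at 37 °C in 5% CO2, then exposed to various test compound concentrations for 72 h. Viability read colorimetrically (CCK-8 or MTT) as percentage of vehicle-only cultures. Each experiment in triplicate, repeated ≥3 times. Apparent IC50 (concentration for 50% viability) derived from averaged dose-response curves.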

General toxicity = assay type: in vivo; conditions: 10 mg/kg IP BID, comparison study (Fig. 4b)
2H11 endothelial cells = assay: Cytotoxicity assay; assay type: cell-based, murine; conditions: Mus musculus, Endothelial cell, 72 h, read-out: IC50 on cell viability
How it was run: as §2

Fibroblasts = assay: Cytotoxicity assay; assay type: cell-based; conditions: Fibroblast, 72 h, read-out: IC50 on cell viability
How it was run: as §1

[3] = system: SCK mammary carcinoma cells; assay: Cytotoxicity assay; assay type: cell-based, murine; conditions: Mus musculus, 72 h, read-out: IC50 on cell viability
How it was run: as §2

`CN(C)CCNC(=O)COc1c2cccc1Cc1cccc(c1OCC(=O)NCCN(C)C)Cc1cccc(c1OCC(=O)NCCN(C)C)Cc1cccc(c1OCC(=O)NCCN(C)C)C2` [PTX008] gave an IC50 (HUVEC) of 3 µM, an IC50 [1] of 2 µM and an IC50 (FSAII fibrosarcoma cells) greater than 20 µM. The IC50 (B16F10 melanoma cells) was 80 µM, the IC50 [2] was 0.5 µM and the “body weights of mice during treatment” value (General toxicity) was “remained constant”. It also gave an IC50 (2H11 endothelial cells) greater than 100 µM, an IC50 (Fibroblasts) of 35 µM and an IC50 [3] of 100 µM.
